Measured values as given in ChEMBL document CHEMBL2390903, “Anti-tubercular agents. Part 7: a new class of diarylpyrrole-oxazolidinone conjugates as antimycobacterial agents” (Eur J Med Chem, 2013).
Values after ≈ are worked out from the molar mass of the structure shown.

Tested on: Mycobacterium tuberculosis
Experiment: Antitubercular activity against rifampicin-resistant Mycobacterium tuberculosis assessed as growth inhibition after 2 to 3 weeks by broth microdilution method
Assay type: functional
How it was run: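 Primary screen of all compounds against H37Rv at a single concentration in triplicate by microplate dilution. Actives then went to MIC determination by broth microdilution against H37Rv, rifampicin-resistant and XDR-1 isolates. Plates incubated 2–3 weeks at 37 °C in a CO2 incubator. MIC read visually as absence of growth turbidity. Rifampicin and linezolid served as reference drugs.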

CC(=O)NC[C@H]1CN(c2ccc(N3CCN(Cc4cc(-c5cccc(Cl)c5)n(-c5ccccc5F)c4C)CC3)c(F)c2)C(=O)O1
MIC: 8 µg/mL (≈ 12.6 µM)

CC(=O)NC[C@H]1CN(c2ccc(N3CCN(Cc4cc(-c5ccc(C(C)C)cc5)n(-c5ccc(F)cc5F)c4C)CC3)c(F)c2)C(=O)O1
MIC: 4 µg/mL (≈ 6.06 µM)

Cc1ccccc1-c1cc(CN2CCN(c3ccc(N4C[C@H](Cn5cc(-c6cncn6C)nn5)OC4=O)cc3F)CC2)c(C)n1-c1ccc(F)cc1
MIC: 4 µg/mL (≈ 5.68 µM)

Cc1c(CN2CCN(c3ccc(N4C[C@H](Cn5cc(-c6ccccc6)nn5)OC4=O)cc3F)CC2)cc(-c2cccc(Cl)c2)n1-c1ccccc1F
MIC: > 16 µg/mL

Cc1c(CN2CCN(c3ccc(N4C[C@H](Cn5cc(-c6ccccc6)nn5)OC4=O)cc3F)CC2)cc(-c2ccc(Cl)c(F)c2)n1-c1ccc(OC(F)(F)F)cc1
MIC: > 16 µg/mL

Cc1ccc(-c2cc(CN3CCN(c4ccc(N5C[C@H](Cn6cc(-c7ccccc7)nn6)OC5=O)cc4F)CC3)c(C)n2-c2ccc(Cl)c(Cl)c2)cc1
MIC: > 16 µg/mL

Cc1c(CN2CCN(c3ccc(N4C[C@H](Cn5cc(-c6ccccc6)nn5)OC4=O)cc3F)CC2)cc(-c2ccc(F)cc2F)n1-c1cc(F)ccc1Br
MIC: > 16 µg/mL

Cc1cccc(-c2cn(C[C@H]3CN(c4ccc(N5CCN(Cc6cc(-c7ccccc7C)n(-c7ccc(F)cc7)c6C)CC5)c(F)c4)C(=O)O3)nn2)c1
MIC: > 16 µg/mL

CC(=O)NC[C@H]1CN(c2ccc(N3CCN(Cc4cc(-c5ccc(F)cc5F)n(-c5cc(F)ccc5Br)c4C)CC3)c(F)c2)C(=O)O1
MIC: 8 µg/mL (≈ 11.2 µM)

Cc1ccc(-c2cc(CN3CCN(c4ccc(N5C[C@H](Cn6cc(-c7ccccn7)nn6)OC5=O)cc4F)CC3)c(C)n2-c2ccc(Cl)c(Cl)c2)cc1
MIC: 4 µg/mL (≈ 5.32 µM)

Cc1c(CN2CCN(c3ccc(N4C[C@H](Cn5cc(-c6ccccn6)nn5)OC4=O)cc3F)CC2)cc(-c2ccc(Cl)c(F)c2)n1-c1ccc(OC(F)(F)F)cc1
MIC: 4 µg/mL (≈ 4.97 µM)

Cc1c(CN2CCN(c3ccc(N4C[C@H](Cn5cc(-c6ccccn6)nn5)OC4=O)cc3F)CC2)cc(-c2ccc(F)cc2F)n1-c1ccc(F)cc1
MIC: 8 µg/mL (≈ 11.1 µM)

Cc1ccccc1-c1cc(CN2CCN(c3ccc(N4C[C@H](Cn5cc(-c6ccccn6)nn5)OC4=O)cc3F)CC2)c(C)n1-c1ccc(F)c(F)c1
MIC: 4 µg/mL (≈ 5.56 µM)

Cc1c(CN2CCN(c3ccc(N4C[C@H](Cn5cc(-c6cncn6C)nn5)OC4=O)cc3F)CC2)cc(-c2ccc(C(C)C)cc2)n1-c1ccc(F)cc1F
MIC: 8 µg/mL (≈ 10.7 µM)

Cc1c(CN2CCN(c3ccc(N4C[C@H](Cn5cc(-c6cncn6C)nn5)OC4=O)cc3F)CC2)cc(-c2ccc(F)cc2F)n1-c1ccc(F)cc1
MIC: 8 µg/mL (≈ 11 µM)

Cc1ccccc1-c1cc(CN2CCN(c3ccc(N4C[C@H](Cn5cc(-c6cncn6C)nn5)OC4=O)cc3F)CC2)c(C)n1-c1ccc(F)c(F)c1
MIC: 8 µg/mL (≈ 11.1 µM)

CC(=O)NC[C@H]1CN(c2ccc(N3CCOCC3)c(F)c2)C(=O)O1 [LINEZOLID]
MIC: 2 µg/mL (≈ 5.93 µM)

CO[C@H]1/C=C/O[C@@]2(C)Oc3c(C)c(O)c4c(O)c(c(/C=N/N5CCN(C)CC5)c(O)c4c3C2=O)NC(=O)/C(C)=C\C=C\[C@H](C)[C@H](O)[C@@H](C)[C@@H](O)[C@@H](C)[C@H](OC(C)=O)[C@@H]1C [RIFAMPIN]
MIC: > 128 µg/mL
